Source: PubChem (several laboratories)
aDG glyco act = activators of alpha-DG glycosylation, primary screen, uHTS, Pro5-aDG cells, AlphaScreen | alpha-DG glycosylation AlphaScreen (IIH6); 0% Pro5, 100% B10-LARGE cell signal | activation, % at 10 µM | hit rate 0.22% among 360,000 | AID 624168, 2012;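 active = activation of at least 8% versus controls, or a plate z-score of at least 8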;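 also: Pro5 are CHO cells carrying HIG-tagged alpha-DG that lacks glycosylation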
bovine MsrA act = bovine MsrA enzyme activators, primary screen, biochemical, absorbance, HTS. Methionine sulfoxide reductase A (Bos taurus). purified bovine MsrA, absorbance read-out. activation, % at 10.6 µM. hit rate 0.3% among 360,000; in the data active = activation above about 7.5%;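 also: 0% = vehicle and 100% = reference activator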
UCH37 DUB inh = inhibitors of human UCH37 deubiquitinase, primary screen, biochemical, Ub-AMC cleavage, fluorescence; Ubiquitin carboxyl-terminal hydrolase isozyme L5 (Homo sapiens), Q9Y5K5; purified proteasome/UCH37; inhibition, % (concentration not given with the values); hit rate 0.33% among 330,000;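 active = mean inhibition over replicate wells above about 20%, limit read from the data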;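 also: 0% = compound-free wells with enzyme and 100% = wells lacking proteasome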
Target sequence (Q9Y5K5 whole entry, looked up): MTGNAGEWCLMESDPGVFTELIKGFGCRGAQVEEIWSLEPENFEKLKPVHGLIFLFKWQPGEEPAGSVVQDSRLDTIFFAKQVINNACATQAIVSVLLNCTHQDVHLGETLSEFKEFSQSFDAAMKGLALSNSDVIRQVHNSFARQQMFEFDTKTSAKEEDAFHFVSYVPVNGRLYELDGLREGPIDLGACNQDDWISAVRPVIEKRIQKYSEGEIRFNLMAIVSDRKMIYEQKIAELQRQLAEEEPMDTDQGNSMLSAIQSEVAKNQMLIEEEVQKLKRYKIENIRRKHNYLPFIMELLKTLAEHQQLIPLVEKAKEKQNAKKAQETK
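Test system – human UCH37 enzyme supplied as purified proteasome complex · Incubation – 30 min preincubation with enzyme, 25 min cleavage at room temperature · Detection – AMC fluorescence from Ub-AMC cleavage, excitation 355 nm, emission 460 nm · Benchmarks – no-proteasome wells (full inhibition) and compound-free wells (no inhibition)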
MsrA inhibitor = bovine MsrA enzyme inhibitors, primary screen, biochemical, absorbance, HTS. Methionine sulfoxide reductase A (Bos taurus). purified bovine MsrA, absorbance read-out. inhibition, % at 15.5 µM. hit rate 0.75% among 360,000;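 also: 0% = vehicle wells with enzyme and 100% = reference inhibitor wells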
Vif imaging = HIV Vif self-association inhibitors, primary screen, imaging, HEK293T, single point; HEK293T cells, Vif self-association by quenched fluorescence, 24 h; inhibition, % at 7.49 µM; AID 602346, 2012; hit rate 0.35% among 340,000; in the data active = inhibition above about 50%, passing the limit was not always enough; inconclusive = no clear call, values can overlap the other calls; inactive = below about 31%
N-glyco inh = increase of ERlucT glycosylation luciferase signal, primary screen, N-linked glycosylation inhibitor project, D54 ERlucT cells, luminescence, set 2 | D54 ERlucT glycosylation luciferase reporter, 24 h; percent of 100 nM tunicamycin response | reporter increase, % at 12.5 µM | hit rate 0.23% among 360,000 | AID 588692, 2011;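 active = mean luciferase reporter signal, scaled so untreated is 0 and the glycosylation-blocking control 100, at or above a set limit in every replicate; inconclusive = mean reaches the limit but not every replicate does; inactive = mean below the limit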;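 also: luciferase carries N-glycosylation sites so blocking glycosylation raises the light; 0% = median of neutral control wells and 100% = median of 100 nM tunicamycin wells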
MsrA inh confirm = bovine MsrA inhibitors, retest, confirmation, biochemical, absorbance, HTS. shares compounds with MsrA inhibitor. inhibition, % at 15.5 µM. AID 651822, 2012. hit rate 41% among 2,300. purified bovine MsrA, absorbance read-out;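 also: coupled to thioredoxin reductase with NADPH and selenocystamine and DMSO as substrate; 0% = vehicle only and 100% = full effect of reference inhibitor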
* hit, by the source's call; ! = repeats disagree. In the library only some 1.9% were active in any assay of this set; here they are far more common. Rule as the data show it, unless noted: active = inhibition above about 4.5%; inactive = the rest.

Fc1ccc(NN=C(c2ccccc2)c2ccccn2)cc1 was read as UCH37 DUB inh 3.7.
For NS(=O)(=O)c1ccc(N/N=C/c2ccc(C(=O)O)cc2)c([N+](=O)[O-])c1 the results were aDG glyco act 0.0, bovine MsrA act -6.1, MsrA inhibitor 5.1*, Vif imaging 2.4, N-glyco inh 2.2 and MsrA inh confirm 4.9*.
O=C(N/N=C/C=C/c1ccccc1)c1ccncc1 was read as aDG glyco act 0.5, bovine MsrA act -1.0, MsrA inhibitor 8.0*, Vif imaging -3.7, N-glyco inh -1.3 and MsrA inh confirm 6.9*.
Screening Nc1ccc2ccccc2c1[N+](=O)[O-] returned aDG glyco act -0.1, bovine MsrA act 0.1, UCH37 DUB inh 2.4, MsrA inhibitor 0.5, Vif imaging -5.7 and N-glyco inh 1.7.
COc1ccc(C=NNC(=O)c2ccccc2NS(=O)(=O)c2cccs2)cc1O was read as aDG glyco act -0.1, bovine MsrA act -3.6, UCH37 DUB inh 2.4, MsrA inhibitor 5.1*, Vif imaging 9.5, N-glyco inh -1.3 and MsrA inh confirm 3.4.
Screening COc1ccccc1C1Nc2ccccc2NC2=C1C(=O)CC(C)(C)C2 (configuration not stated) returned aDG glyco act 0.0, bovine MsrA act -4.4, UCH37 DUB inh 5.1, MsrA inhibitor 5.4*, Vif imaging 3.3, N-glyco inh 0.2 and MsrA inh confirm 3.6.
C/C(CC(C)C)=N/Nc1ccc([N+](=O)[O-])cc1[N+](=O)[O-] was read as aDG glyco act -0.1, bovine MsrA act -4.5, MsrA inhibitor 10.9*, Vif imaging 4.5, N-glyco inh -3.1 and MsrA inh confirm 11.9*.
`O=C(N/N=C/c1ccc(N2CCOCC2)cc1)c1ccccc1NS(=O)(=O)c1cccs1` gave aDG glyco act 0.0, bovine MsrA act -6.8, MsrA inhibitor 8.0*, Vif imaging -9.5, N-glyco inh 0.2 and MsrA inh confirm 7.0*.
Screening Cn1c(=O)c(=O)n(C)c2cc(N3CCCCC3)c(NS(=O)(=O)c3ccc([N+](=O)[O-])cc3)cc21 returned aDG glyco act -0.1, bovine MsrA act -2.1, UCH37 DUB inh 3.5, MsrA inhibitor 4.8*, Vif imaging -0.9, N-glyco inh -0.3 and MsrA inh confirm 2.0.
Screening Cc1ccc(NN=C2CS(=O)(=O)N(C)c3ccsc32)cc1 returned UCH37 DUB inh -1.4.
`CC(CC(=O)NCc1ccco1)=NNC(=O)COc1ccc(C)cc1` gave UCH37 DUB inh -0.5.
For Cc1cc2nc(-c3ccc(SCc4ccc(C(=O)O)cc4)nc3)[nH]c2cc1C the results were aDG glyco act 0.3, bovine MsrA act -1.9, UCH37 DUB inh -119.6, MsrA inhibitor 5.5*, Vif imaging -2.3, N-glyco inh 7.4 and MsrA inh confirm 4.0.
`C(=NN1CCN(Cc2ccccc2)CC1)c1cccs1` gave UCH37 DUB inh 1.4.
For O=[N+]([O-])c1ccc(N2CCOCC2)c([N+](=O)[O-])c1 the results were aDG glyco act -0.1, bovine MsrA act -2.2, UCH37 DUB inh 9.6, MsrA inhibitor 1.8, Vif imaging 12.1 and N-glyco inh 0.9.
Screening COc1ccccc1C1=NOC(C)(c2nnc(Cc3ccccc3)o2)C1 (configuration not stated) returned aDG glyco act -0.1, bovine MsrA act 0.4, UCH37 DUB inh 4.4, MsrA inhibitor -0.4 and N-glyco inh 3.4.
`CCCNC(=O)OC[C@H]1O[C@H](CCON=C[C@@H](NS(=O)(=O)c2ccc(C)cc2)[C@H](C)/C=C/CC(=O)OC)C=C[C@@H]1Oc1ccc(OC)cc1` gave UCH37 DUB inh -1.7.
Nc1ccccc1SC(CC(=O)c1ccccc1)c1ccc([N+](=O)[O-])cc1 (configuration not stated) was read as aDG glyco act 0.2, bovine MsrA act 6.5, MsrA inhibitor 1.5, Vif imaging -1.9 and N-glyco inh 5.0.
`CCC(=O)Nn1c(C2CCC2)nc2ccccc2c1=O` gave aDG glyco act -0.1, bovine MsrA act -0.6, UCH37 DUB inh -0.8, MsrA inhibitor 0.1, Vif imaging 1.8 and N-glyco inh 1.1.
For COCCn1c(SCC(N)=O)nc2c(c1=O)SC(C)C2 (configuration not stated) the results were aDG glyco act -0.1, bovine MsrA act -2.0, UCH37 DUB inh 8.6, MsrA inhibitor 4.7*, Vif imaging -3.0, N-glyco inh 1.0 and MsrA inh confirm 1.8.
Screening COc1ccc(C=NNC(=O)C(=O)N2CCCC2)cc1 returned UCH37 DUB inh 3.5.
CC(=NNc1cc(-c2ccccc2)nc(-c2ccccc2)n1)c1ccc(O)c(C)c1 was read as UCH37 DUB inh -72.1.
Screening COc1cccc(C2=CC(c3cccs3)n3nnnc3N2)c1 (configuration not stated) returned aDG glyco act 0.0, bovine MsrA act -1.8, UCH37 DUB inh 4.1, MsrA inhibitor 13.8*, Vif imaging -0.9, N-glyco inh 17.3 and MsrA inh confirm -0.7.
For Cc1cc(=O)oc2cc(OCC(=O)N3CCN(C(=O)C4COc5ccccc5O4)CC3)ccc12 (configuration not stated) the results were aDG glyco act -0.1, bovine MsrA act -4.4, UCH37 DUB inh -35.2, MsrA inhibitor 0.5, Vif imaging 3.6 and N-glyco inh 0.4.
CC(=O)Nc1ccc(/C=N/Nc2nc3ccccc3[nH]2)cc1 was read as aDG glyco act -0.4, bovine MsrA act -6.4, MsrA inhibitor 8.2*, Vif imaging -8.5, N-glyco inh -2.7 and MsrA inh confirm 5.9*.
`CN1/C(=C\C=O)C(C)(C)c2ccccc21` gave aDG glyco act 0.0, bovine MsrA act -0.9, UCH37 DUB inh 14.1, MsrA inhibitor 6.8*, Vif imaging -0.6, N-glyco inh -1.6 and MsrA inh confirm 6.0*.
For CC1(C)CC(=O)C2=C(C1)Nc1ccccc1NC2c1ccc2c(c1)OCO2 (configuration not stated) the results were aDG glyco act 0.1, bovine MsrA act -2.1, UCH37 DUB inh 11.1, MsrA inhibitor 6.6*, Vif imaging -9.0, N-glyco inh 0.2 and MsrA inh confirm 4.1.
For CC1Cc2nc(SCC(=O)Nc3ccc4c(c3)OCCO4)n(C)c(=O)c2S1 (configuration not stated) the results were aDG glyco act 0.9, bovine MsrA act -4.4, UCH37 DUB inh 6.3, MsrA inhibitor 5.0*, N-glyco inh 2.7 and MsrA inh confirm 0.7.
